eLon inh: inhibitors of E. coli Lon protease, primary screen, biochemical, fluorescence polarization; AID 602123, 2011; inhibition, % at 7.94 µM; hit rate 0.42% among 360,000; purified E. coli Lon protease; in the data active = inhibition above about 13%, passing the limit was not always enough;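 note: 0% = enzyme with probe and DMSO and 100% = no enzyme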
TDP2 absorb: human TDP2 enzyme inhibitors, primary screen, biochemical, epi absorbance, recombinant enzyme; Tyrosyl-DNA phosphodiesterase 2 (Homo sapiens), O95551; hit rate 0.34% among 370,000; AID 720702, 2013; inhibition, % at 12.8 µM; T5PNP hydrolysis, p-nitrophenol absorbance 415 nm;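 active = inhibition above the mean of all tested compounds plus 3 SD, set per campaign, cut at about 25% in these data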;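 note: 0% = DMSO with enzyme and 100% = buffer with substrate but no TDP2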
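System: recombinant human TDP2 / Amount: 120 nM TDP2 per well / Also added: 5 mM T5PNP chromogenic substrate / Doses: 12.8 µM single point, 1% DMSO / Incubation: 2 h at 37 °C / Detection: p-Nitrophenol epi absorbance / Evaluation: % inhibition relative to enzyme-containing and enzyme-free wells / Repeats: singlicate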
GSTO1 counter: inhibitors of recombinant GSTO1, primary screen, counter-screen for RBBP9 inhibitor project, biochemical, fluorescence polarization. hit rate 1.1% among 300,000. inhibition, % at 5.96 µM. Glutathione S-transferase omega-1 (Homo sapiens), P78417. activity-based probe fluorescence polarization;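 active = inhibition above the campaign mean inhibition plus 3 SD, cut at about 35% in these data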;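 note: 0% = GSTO1-1 with DMSO and 100% = wells lacking GSTO1-1 enzyme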
PAD4 FP inh: human PAD4 inhibitors, primary screen, biochemical, fluorescence polarization, 1536-well format; Protein-arginine deiminase type-4 (Homo sapiens), Q9UM07; recombinant PAD4, RCA probe fluorescence polarization; inhibition, % at 6.36 µM; hit rate 0.41% among 330,000; AID 485272, 2010;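 active = percent inhibition above a cutoff equal to the mean of all tested compounds plus 3 SD, cut at about 15% in these data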;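 note: 0% = PAD4 with RCA probe and DMSO and 100% = probe without PAD4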
Target sequence (Q9UM07 whole entry, looked up): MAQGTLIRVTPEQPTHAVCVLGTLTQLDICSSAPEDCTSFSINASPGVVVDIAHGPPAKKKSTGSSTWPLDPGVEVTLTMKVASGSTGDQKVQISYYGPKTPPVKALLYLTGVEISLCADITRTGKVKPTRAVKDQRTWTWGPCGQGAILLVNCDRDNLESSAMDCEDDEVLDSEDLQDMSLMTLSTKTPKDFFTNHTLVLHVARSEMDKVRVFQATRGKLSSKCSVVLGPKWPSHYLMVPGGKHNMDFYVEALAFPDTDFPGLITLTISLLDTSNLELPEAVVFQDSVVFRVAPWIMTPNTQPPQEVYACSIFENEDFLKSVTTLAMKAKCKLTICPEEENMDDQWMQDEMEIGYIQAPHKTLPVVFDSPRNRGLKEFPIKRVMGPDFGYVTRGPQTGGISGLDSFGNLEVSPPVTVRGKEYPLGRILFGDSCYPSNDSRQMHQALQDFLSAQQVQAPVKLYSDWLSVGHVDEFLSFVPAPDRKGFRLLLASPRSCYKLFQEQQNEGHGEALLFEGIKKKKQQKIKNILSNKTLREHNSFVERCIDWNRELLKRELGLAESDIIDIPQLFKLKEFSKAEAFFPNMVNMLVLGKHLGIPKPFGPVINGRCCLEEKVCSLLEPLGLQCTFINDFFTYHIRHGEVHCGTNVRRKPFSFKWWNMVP
PRMT1 inh: PRMT1 methyltransferase inhibitors, primary screen, biochemical, fluorescence polarization. Protein arginine N-methyltransferase 1 (Homo sapiens), Q99873. recombinant PRMT1, activity-based probe fluorescence polarization. inhibition, % at 2.79 µM. hit rate 1.3% among 370,000;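 active = inhibition above about 21% made by adding two undisclosed values, limit read from the data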
PRMT1 inh conf: PRMT1 methyltransferase inhibitors, confirmation, biochemical, fluorescence polarization, triplicate; AID 687036, 2013; hit rate 42% among 3,300; inhibition, % at 2.79 µM; shares compounds with PRMT1 inh; recombinant His-PRMT1, activity-based probe fluorescence polarization;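 active = mean inhibition across replicates above the hit cutoff derived for the earlier primary screen, cut at about 22% in these data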
Active calls of the source: *; / = not tested or not shown. Hits are enriched below; roughly 2.5% of the tested compounds scored in any of these assays.

SMILES	eLon inh	TDP2 absorb	GSTO1 counter	PAD4 FP inh	PRMT1 inh	PRMT1 inh conf
COC(=O)c1ccc(S(=O)(=O)N2CCC(NC(=O)CCc3ccccc3)CC2)cc1	/	-5.1	/	/	2.1	/
COc1ccc(N2CCN(C(=O)c3cc(N4C(=O)C5C6CCC(C6)C5C4=O)ccc3Cl)CC2)cc1 (centres undefined)	-8.1	6.2	0.1	-1.6	36.2*	-1.5
CCCC1NC(=O)c2cc3ccccc3cc2-n2c1nc1ccc(F)cc1c2=O (centres undefined)	-6.6	2.6	/	/	1.3	/
O=C(CC1C(=O)OCC2CCCCN21)Nc1ccccc1C(F)(F)F (centres undefined)	-2.3	-4.6	6.5	0.9	47.6*	3.8
O=C(NCSc1ccncn1)c1ccccc1	-8.9	-4.3	23.1	1.3	49.4*	9.2
O=C(O)c1cccc(Nc2ccc3nonc3c2[N+](=O)[O-])c1	3.9	-25.8	1.9	-3.2	12.7	/
CCn1c(N)c(C(N)=O)sc1=S	11.1	4.3	3.3	-0.8	26.8*	11.8
C[C@H](O)[C@@H]1CN2CCc3ccc(N4CCOCC4)cc3[C@@H]2C[C@@H]1N(C)C(=O)c1cccc(Cl)c1	/	3.3	/	/	-0.9	/
CC(=O)N1c2cc(S(=O)(=O)N3CCN(c4ccccc4F)CC3)c(Br)cc2CC1C (centres undefined)	/	2.5	/	/	-3.3	/
COc1ccc(-n2c(SCC(=O)Nc3ccccc3OC)nc(O)c(Cc3ccccc3)c2=O)cc1	1.7	-5.3	-3.5	-0.7	30.4*	22.4*
O=C(Cc1ccccc1)Nc1nc(=O)c2ccccc2s1	2.3	-9.3	14.1	1.1	47.9*	4.1
Cc1cc(S(=O)(=O)c2ccc(Cl)cc2)nc(S(=O)(=O)c2ccc(Cl)cc2)c1C#N	0.6	1.2	/	/	60.5*	47.6*
O=C(NC1CCCCN(Cc2ccc(Cl)cc2)C1=O)c1cccs1 (centres undefined)	/	-3.3	/	/	4.5	/
CCN(C(=O)C=Cc1ccco1)c1ccccc1	-12.1	-11.0	/	/	31.3*	6.4
Cc1cc2nc(-c3ccc(SCc4ccc(C(=O)O)cc4)nc3)[nH]c2cc1C	-12.2	-6.0	-64.2	-7.2	25.6*	22.0*
CCOC(=O)c1c(-c2ccc(C)o2)csc1NC(=O)CSc1nnnn1-c1ccccc1	2.3	-11.2	5.6	-0.2	72.6*	3.9
COc1ccc(CC(=O)n2[nH]c(=O)c3ccccc3c2=O)cc1OC	-6.2	4.3	3.8	-2.8	0.6	/
Cc1cc(NC(=O)CSc2nc(Cc3ccccc3)c(C)[nH]2)no1	0.9	-5.0	2.5	-9.3	-0.2	/
Cn1c(N)c(C#N)c2c(c1=S)CSC(C)(C)C2	19.1	1.5	7.2	4.1	11.3	/
COc1ccc(Cn2cc(COC(=O)Nc3ccc(F)cc3)nn2)cc1	/	5.3	/	/	-2.0	/
COc1ccc(S[C@]2(C(=O)N3CCOCC3)CC(=O)N(c3ccc(Cl)cc3)[C@@H]2c2ccc(OC)cc2)cc1	/	-6.0	/	/	4.8	/
O=C(Cn1sc2ccccc2c1=O)Nc1ccccc1	15.7	-4.2	/	/	86.7*	89.5*
O=c1c2c(-c3ccco3)csc2nc(SCc2cn3cccnc3n2)n1-c1ccccc1	-7.9	0.5	-4.5	-12.2	36.6*	0.7
ON(CCc1ccncc1)Cc1ccccc1	-10.8	6.0	/	/	13.0	/
C=CCNC(=O)Nc1ccc2c(c1)[C@]1(CC(=O)N(CC(C)C)C1c1ccccc1)C(=O)N2C (some centres undefined)	/	0.1	/	/	3.5	/
SMILES	eLon inh	TDP2 absorb	GSTO1 counter	PAD4 FP inh	PRMT1 inh	PRMT1 inh conf
O=C1CCCC2=C1C(c1cccc(Br)c1)n1nc(-c3ccco3)nc1N2 (centres undefined)	-7.4	-5.5	2.2	3.7	37.3*	5.8
Cc1ccccc1N=Cc1ccc[nH]1	-1.1	-0.6	/	/	-2.9	/
CC(C)CCN(C)C1CCN(C(=O)Nc2ccc3c(c2)OCO3)CC1	/	-10.7	/	/	6.8	/
C=CCNc1ncnc2c1ncn2[C@H]1CN(Cc2ccccc2)C[C@@H](COC(C)=O)O1	5.2	-2.3	/	/	1.3	/
COc1ccc2cc(C(c3nnnn3C(C)(C)C)N3CCSCC3)c(=O)[nH]c2c1 (centres undefined)	-9.1	1.9	4.0	-3.8	34.4*	-6.1
O=C(OCCN1C(=O)c2cccc3c(N4CCOCC4)ccc(c23)C1=O)c1ccccc1Cl	-192.2	7.9	-4.8	-3.3	77.9*	64.7*
CCCCCCOc1ccc(N2C(=O)CC(NCCc3ccc(S(N)(=O)=O)cc3)C2=O)cc1 (centres undefined)	3.4	4.8	-8.9	1.4	41.8*	7.8
NC(=O)c1ccc(NC(=O)COC(=O)/C=C/c2ccc(Br)o2)cc1	-10.3	-0.6	/	-1.6	36.0*	5.3
C[C@H]1C2CC(OC(=O)Nc3cccc(Cl)c3)C(C2)[C@H]2CCCCN21 (some centres undefined)	/	14.4	/	/	0.7	/
CCCCCCCCN1CCS(=O)(=O)N(Cc2ccccc2)C(C(=O)OC)C1 (centres undefined)	/	-2.5	/	/	-0.9	/
C=CS(=O)(=O)N(Cc1nnn(Cc2ccccc2)c1Br)[C@@H](CC(C)C)C(=O)OC	/	7.8	/	/	1.0	/
Cc1ccc(/C=C/C(=O)Nc2ccc(S(N)(=O)=O)cc2)o1	-10.7	8.4	0.8	-1.6	76.3*	81.0*
Cc1ccc(NC(=O)/C=C\C(=O)O)c([N+](=O)[O-])c1	2.0	-13.2	9.0	-12.0	65.4*	-1.1
Cc1cc(C)c(NC(=O)/C=C\C(=O)O)c(Cl)c1	-9.7	10.8	-3.1	2.5	27.8*	10.7
Cc1ccc(C2=NC3(CCCC3)N=C2SCC(=O)Nc2ccc3c(c2)OCCO3)cc1	6.8	-2.0	-2.8	1.9	55.0*	47.4*
CC1=CC(=O)C=CC1=Nc1ccc(N(C)C)cc1	6.9	-4.6	/	/	66.6*	41.4*
O=C(COc1ccc(Cl)cc1)Nc1ncc([N+](=O)[O-])s1	-9.5	-21.3	/	/	-1.2	/
OC(c1ccccc1)(c1ccccc1)C1CCN(CCCOc2ccc(OC(F)(F)F)cc2)CC1	/	-0.3	/	/	-7.4	/
O=C(CC(Nc1ccc(F)cc1)C(=O)OCC(=O)c1cccs1)c1ccccc1 (centres undefined)	-8.4	14.4	1.7	-0.8	29.4*	11.6
COc1cccc(N(C(=O)c2snc(C(N)=O)c2N)C(C(=O)NCC2CCCO2)c2cccs2)c1 (centres undefined)	7.0	17.8	-3.3	-5.4	-1.6	/
COc1ccccc1C1C2=C(N=C3SCC(=O)N31)c1ccccc1CC2 (centres undefined)	-4.4	-5.2	0.5	-0.7	36.9*	1.2
O=C1C=C(C2OC(CO)C(O)C2O)C(=O)N1 (centres undefined)	3.2	-1.9	/	/	70.0*	71.3*
Nc1nc(-c2ccco2)c(-c2ccco2)s1	1.9	3.5	21.7	-3.0	39.5*	3.7

Bioassay records deposited in PubChem by The Scripps Research Institute Molecular Screening Center.
